Only some compounds are listed: those with a hit (about 2.3% of all), similar ones and a draw of the others.
ARFGAP1 inhibitor: inhibitors of rat ARFGAP1 GAP activity, primary screen, biochemical, fluorescence polarization, GDP tracer | ADP-ribosylation factor GTPase-activating protein 1 (Rattus norvegicus), Q62848 | Arfgap1-stimulated ARF1 GTP hydrolysis, GDP FP detection | inhibition, % at 16.5 µM | actives 0.26% (n = 360,000) | AID 651572, 2012;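 active = inhibition above a per-plate limit, mean inhibition of low control wells plus 3 SD, cut at about 25% in these data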
Target sequence (Q62848 1-136 limits assumed): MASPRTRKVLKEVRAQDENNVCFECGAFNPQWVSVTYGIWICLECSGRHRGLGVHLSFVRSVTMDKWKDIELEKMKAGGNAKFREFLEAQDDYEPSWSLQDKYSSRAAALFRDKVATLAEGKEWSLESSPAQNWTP
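system = rat Arfgap1 catalytic domain, aa 1-136 | technique = FP, GDP Alexa 633 tracer displaced from anti-GDP antibody, 620/688 nm | compound = one concentration, 16.5 µM, DMSO 1.26% | medium = HEPES-based buffer, pH 7.5 | timing = compound-enzyme preincubation 20 min, reaction 120 min, detection 60 min, 25 °C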
Calb FLC: C. albicans growth inhibition with fluconazole, primary screen, CaCi-2 strain, Alamar Blue fluorescence | C. albicans CaCi-2 + fluconazole, 48 h | growth inhibition, % (test concentration not listed) | actives 0.57% (n = 300,000);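 active = growth inhibition above about 58% in most replicates, limit read from the data, passing the limit was not always enough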;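 note: all wells also contain fluconazole at 8 µg/ml as a sub-toxic cotreatment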
SKKanGAS inh: S. pyogenes SKKanGAS growth inhibitors in kanamycin, primary screen, streptokinase expression inhibitor project, SKKanGAS strain, BacTiter-Glo luminescence. inhibition, % at 7.5 µM. actives 1.3% (n = 300,000). 6 h;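 active = mean replicate score, as percent of positive control median, at least 50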;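 note: strain carries kanamycin resistance gene driven by streptokinase promoter and grows in 40 µg/ml kanamycin; loss of luminescence reflects streptokinase promoter inhibition or plain growth inhibition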
HGIII-sPLA2 inh: human group III sPLA2 inhibitors, primary screen, biochemical, QFRET, BODIPY PC-A2 liposome substrate; actives 0.56% (n = 370,000); inhibition, % at 12.2 µM; QFRET BODIPY PC-A2 liposome hydrolysis, fluorescence; Group 3 secretory phospholipase A2 (Homo sapiens), Q9NZ20;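 active = inhibition above mean plus 3 SD of compounds lying within the high and low control bounds, cut at about 19% in these data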
Target sequence (Q9NZ20 whole entry, looked up): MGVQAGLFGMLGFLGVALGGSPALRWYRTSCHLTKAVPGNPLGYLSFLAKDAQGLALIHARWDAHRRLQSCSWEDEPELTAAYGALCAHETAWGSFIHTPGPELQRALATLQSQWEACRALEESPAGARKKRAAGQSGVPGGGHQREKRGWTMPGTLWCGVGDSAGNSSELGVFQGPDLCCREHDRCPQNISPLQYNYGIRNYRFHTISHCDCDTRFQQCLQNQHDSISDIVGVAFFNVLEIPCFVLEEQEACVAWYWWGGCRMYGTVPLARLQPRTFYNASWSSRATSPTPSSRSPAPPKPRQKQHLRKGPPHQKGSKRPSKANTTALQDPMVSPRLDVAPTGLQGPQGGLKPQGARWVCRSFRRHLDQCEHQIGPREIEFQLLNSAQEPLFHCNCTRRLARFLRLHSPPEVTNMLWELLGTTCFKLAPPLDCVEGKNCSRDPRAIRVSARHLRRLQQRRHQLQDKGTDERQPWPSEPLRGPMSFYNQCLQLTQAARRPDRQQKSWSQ
ASAP1 inh: inhibitors of human ASAP1 ArfGAP activity, primary screen, biochemical, fluorescence polarization; actives 0.19% (n = 360,000); inhibition, % at 16.5 µM; Arf-GAP with SH3 domain, ANK repeat and PH domain-containing protein 1 (Homo sapiens), …; ASAP1-stimulated ARF1 GTP hydrolysis, GDP FP detection; in the data active = inhibition above about 25%
Numbers stand for hits.

N#Cc1ccc(C#Cc2ccc3oc4ccccc4c(=O)c3c2)cc1 was read as ARFGAP1 inhibitor inactive, HGIII-sPLA2 inh inactive and ASAP1 inh inactive.
`O=C(/C=C/c1cccc(Cl)c1)c1ccc([N+](=O)[O-])o1` gave ARFGAP1 inhibitor inactive, Calb FLC 88, SKKanGAS inh 63, HGIII-sPLA2 inh inactive and ASAP1 inh inactive.
For CC1(C)CC[C@]2(C(=O)O)CC[C@]3(C)C(=CCC4[C@@]5(C)CC[C@H](O)C(C)(C)C5CC[C@]43C)C2C1 (some centres undefined) the results were ARFGAP1 inhibitor inactive, Calb FLC inactive, SKKanGAS inh 105.4, HGIII-sPLA2 inh inactive and ASAP1 inh inactive.
`Fc1ccc(C2CC(c3ccco3)=NN2c2ccccc2)cc1` (centres undefined) gave ARFGAP1 inhibitor inactive, Calb FLC inactive, SKKanGAS inh inactive, HGIII-sPLA2 inh inactive and ASAP1 inh inactive.
COc1ccc(/C=N/NC(=O)CCCOc2ccc(Cl)cc2Cl)cc1[N+](=O)[O-] was read as ARFGAP1 inhibitor inactive, Calb FLC inactive, SKKanGAS inh inactive, HGIII-sPLA2 inh inactive and ASAP1 inh inactive.
S=C(NCCC(c1ccccc1)c1ccccc1)Nc1cccc(Cl)c1 was read as ARFGAP1 inhibitor inactive, Calb FLC inactive, SKKanGAS inh 102, HGIII-sPLA2 inh inactive and ASAP1 inh inactive.
Cc1c(OCC(=O)NCC(O)c2ccccc2)ccc2c(-c3ccccc3)cc(=O)oc12 (centres undefined) was read as ARFGAP1 inhibitor inactive, Calb FLC 81, SKKanGAS inh inactive, HGIII-sPLA2 inh inactive and ASAP1 inh inactive.
N#Cc1ccc(/C=C2\CC3(OC(=O)c4cccc(F)c4)CCCN2C3)cc1 (centres undefined) was read as HGIII-sPLA2 inh inactive.
For Cc1nn(-c2ccccc2)c(C)c1/C=N/NC(=O)c1cc(-c2ccc(Cl)s2)[nH]n1 the results were ARFGAP1 inhibitor inactive, Calb FLC inactive, SKKanGAS inh 59, HGIII-sPLA2 inh inactive and ASAP1 inh inactive.
CC(=O)c1cccc(Nc2nc(-c3ccccc3)nc3ccccc23)c1 was read as ARFGAP1 inhibitor inactive, Calb FLC inactive, SKKanGAS inh inactive, HGIII-sPLA2 inh inactive and ASAP1 inh inactive.
O=S(=O)(c1ccc(C(F)(F)F)cc1)N1CCCc2nc(-c3ccc(F)cc3)ccc21 was read as ARFGAP1 inhibitor inactive, HGIII-sPLA2 inh inactive and ASAP1 inh inactive.
Screening CCCCCCC/C=C(\C)[C@@H](O)[C@@H](C)C(=O)N1CCC[C@@H]1C(=O)O[C@H](C(=O)O[C@@H](C)C(=O)O)[C@@H](C)CC returned HGIII-sPLA2 inh inactive.
Screening O=c1oc2ccccc2c2oc3cc(O)c(O)cc3c12 returned ARFGAP1 inhibitor inactive, Calb FLC inactive, SKKanGAS inh inactive, HGIII-sPLA2 inh 21.6 and ASAP1 inh inactive.
`c1cncc(Oc2ccc(NCCc3c[nH]c4ccccc34)cc2)c1` gave ARFGAP1 inhibitor inactive, HGIII-sPLA2 inh inactive and ASAP1 inh inactive.
`Cc1cccc(NNC(=O)C(=O)NNc2cccc(C)c2)c1` gave ARFGAP1 inhibitor inactive, Calb FLC 100, SKKanGAS inh inactive, HGIII-sPLA2 inh inactive and ASAP1 inh inactive.
`CCc1ccccc1NC(=O)[C@@H]1CCCN1S(=O)(=O)c1cccc2cccnc12` gave HGIII-sPLA2 inh inactive.
`CC[C@@H](OP(=O)(O)[C@@H](C)N)C(=O)O` gave HGIII-sPLA2 inh inactive.
`NC(=O)CC12CC3CC(C1)CC(CC(N)=O)(C3)C2` gave ARFGAP1 inhibitor inactive, Calb FLC 87, SKKanGAS inh inactive, HGIII-sPLA2 inh inactive and ASAP1 inh inactive.
COc1ccc(/C=C/C(=O)c2ccc([N+](=O)[O-])o2)cc1OC was read as ARFGAP1 inhibitor inactive, Calb FLC inactive, SKKanGAS inh 67, HGIII-sPLA2 inh inactive and ASAP1 inh inactive.
Fc1cccc2sc(Nc3nc4c(F)cccc4s3)nc12 was read as ARFGAP1 inhibitor inactive, Calb FLC inactive, SKKanGAS inh inactive, HGIII-sPLA2 inh inactive and ASAP1 inh inactive.
For Nc1[nH]c(C(=O)c2ccccc2)c(-c2ccc(Cl)cc2Cl)c1C(=O)c1cccs1 the results were HGIII-sPLA2 inh inactive.
For CCCOc1ccc(C(=O)NNC(=S)NC(=O)c2ccccc2)cc1 the results were ARFGAP1 inhibitor inactive, Calb FLC inactive, SKKanGAS inh 107, HGIII-sPLA2 inh 20 and ASAP1 inh inactive.
CC(C)(C)c1ccc(C(=O)Nc2nnc(C3=COCCO3)o2)cc1 was read as ARFGAP1 inhibitor inactive, SKKanGAS inh 80, HGIII-sPLA2 inh inactive and ASAP1 inh inactive.
Screening O=C(CSc1nnc(NC(=O)C2CC(=O)N(c3ccc(F)cc3)C2)s1)NCc1ccco1 (centres undefined) returned ARFGAP1 inhibitor inactive, Calb FLC inactive, SKKanGAS inh 54, HGIII-sPLA2 inh inactive and ASAP1 inh inactive.
Fc1ccccc1-c1n[nH]c(=S)n1N=Cc1ccc(-c2ccccc2)cc1 was read as HGIII-sPLA2 inh inactive.
CC(C)(C)NC(=O)N1CCC(CO)(Cc2ccccc2Cl)CC1 was read as ARFGAP1 inhibitor inactive, Calb FLC inactive, SKKanGAS inh inactive, HGIII-sPLA2 inh inactive and ASAP1 inh inactive.
COc1ccccc1C(=O)CSc1nnc(-c2ccncc2)n1-c1ccc(Cl)cc1 was read as HGIII-sPLA2 inh inactive.
`COc1ccc(Oc2c(Cl)cnn(CC(=O)C(c3ccccc3)c3ccccc3)c2=O)cc1` gave HGIII-sPLA2 inh inactive.
Screening CC(=O)c1ccc(NC(=O)c2ccc(NC(=O)c3ccco3)cc2)cc1 returned Calb FLC inactive and SKKanGAS inh inactive.
Screening O=S1(=O)CC(N2CCCC2)CN1Cc1cn(Cc2ccc(C(F)(F)F)cc2)nn1 (centres undefined) returned ARFGAP1 inhibitor inactive, HGIII-sPLA2 inh inactive and ASAP1 inh inactive.
`CCOC(=O)C(NC(=O)NCc1ccc(F)cc1)(OCC)C(F)(F)F` (centres undefined) gave ARFGAP1 inhibitor inactive, Calb FLC inactive, SKKanGAS inh inactive, HGIII-sPLA2 inh inactive and ASAP1 inh inactive.
Screening Cn1cc(C(=O)c2ccc(Cl)cc2Cl)cc1C(=O)N/N=C(\N)COc1ccc(Cl)cc1Cl returned ARFGAP1 inhibitor inactive, Calb FLC inactive, SKKanGAS inh 71, HGIII-sPLA2 inh inactive and ASAP1 inh inactive.
Screening CN(C)CCCN1C(=O)c2cccc3cccc(c23)C1=O returned ARFGAP1 inhibitor inactive, Calb FLC inactive, SKKanGAS inh inactive, HGIII-sPLA2 inh inactive and ASAP1 inh inactive.
For Cc1c(C#N)c2ccccc2n1CC(=O)NCCc1c[nH]c2ccccc12 the results were ARFGAP1 inhibitor inactive, Calb FLC inactive, SKKanGAS inh inactive, HGIII-sPLA2 inh inactive and ASAP1 inh inactive.
Screening CC1CCc2c(sc3nc(C4CC4)nc(N4CCN(C(=O)c5ccco5)CC4)c23)C1 (centres undefined) returned ARFGAP1 inhibitor inactive, Calb FLC inactive, SKKanGAS inh 57.7, HGIII-sPLA2 inh inactive and ASAP1 inh inactive.

Assay outcomes (PubChem BioAssay)
